From ChEMBL document CHEMBL4130408, “Photoactivation provides a mechanistic explanation for pan-assay interference behaviour of 2-aminopyrroles in lipoxygenase inhibition” (Eur J Med Chem, 2017)
Active and inactive are the calls of the source. No cut-off for these calls is given here.

T1: Polyunsaturated fatty acid lipoxygenase ALOX15 (Homo sapiens, UniProt P16050)
T1 sequence (P16050 whole entry): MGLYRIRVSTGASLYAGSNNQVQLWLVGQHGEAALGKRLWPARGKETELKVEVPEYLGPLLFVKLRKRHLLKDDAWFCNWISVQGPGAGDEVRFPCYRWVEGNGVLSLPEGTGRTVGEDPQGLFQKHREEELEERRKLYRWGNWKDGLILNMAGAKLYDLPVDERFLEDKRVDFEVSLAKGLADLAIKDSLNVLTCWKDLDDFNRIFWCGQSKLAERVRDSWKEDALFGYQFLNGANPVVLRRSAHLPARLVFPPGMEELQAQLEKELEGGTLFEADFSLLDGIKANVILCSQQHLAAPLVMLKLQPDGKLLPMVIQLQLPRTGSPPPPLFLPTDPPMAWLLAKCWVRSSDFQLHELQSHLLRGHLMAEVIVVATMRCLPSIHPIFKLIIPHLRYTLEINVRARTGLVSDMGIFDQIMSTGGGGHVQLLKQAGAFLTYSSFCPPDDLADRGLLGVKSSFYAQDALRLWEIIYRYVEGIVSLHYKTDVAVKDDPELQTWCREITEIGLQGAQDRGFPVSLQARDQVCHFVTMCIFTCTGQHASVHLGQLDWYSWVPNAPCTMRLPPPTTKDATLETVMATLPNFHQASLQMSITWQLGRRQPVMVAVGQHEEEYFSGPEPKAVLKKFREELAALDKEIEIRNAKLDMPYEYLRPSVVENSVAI

T2: Polyunsaturated fatty acid lipoxygenase ALOX15 (Homo sapiens) (UniProt P16050)
T2 sequence (whole entry): T1 sequence (P16050 whole entry)

B1: Polyunsaturated fatty acid lipoxygenase ALOX15 (Homo sapiens), P16050 (protein)
chain: T1 sequence (P16050 whole entry)

What was measured:
[1] = target: T1, Polyunsaturated fatty acid lipoxygenase ALOX15; test: Inhibition of recombinant human 15-LOX-1 expressed in Escherichia coli BL21(DE3) using linoleic acid as substrate preincubated for 10 mins followed by substrate addition
HCC-1.2 [2] = test: Cytotoxicity against human HCC1.2 cells assessed as growth inhibition after 48 hrs by neutral red assay; format: functional; details: for CC50: HCC-1.2, 48 h, read-out: LD50 (the source's name)
In short: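 HCC-1.2 hepatocarcinoma cells grown in RPMI1640 with 10% heat-inactivated FCS at 37 °C, 5% CO2. 2 × 10^5 cells/well seeded and grown 48 h. Viable cells quantified by neutral red (50 μg/mL) uptake from serum-free medium over 2 h. Dye dissolved in 1% acetic acid/70% ethanol, read as absorbance 560 minus 620 nm. Triplicate wells; three to five independent experiments; LD50 reported.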

HCC-1.2 [3] = test: Photocytotoxicity against human HCC1.2 cells assessed as decrease in cell viability at 0.4 to 10 uM preincubated with day light for 10 mins measured after 48 hrs by neutral red assay; format: functional, cell-based
HCC-1.2 [4] = test: Photocytotoxicity against human HCC1.2 cells assessed as decrease in cell viability preincubated with UV light at 365 nm for 10 mins measured after 48 hrs by neutral red assay; format: functional, cell-based
HCC-1.2 [5] = test: Photocytotoxicity against human HCC1.2 cells assessed as decrease in cell viability preincubated with day light for 10 mins measured after 48 hrs by neutral red assay; format: functional, cell-based
[6] = target: T2, Polyunsaturated fatty acid lipoxygenase ALOX15 (Homo sapiens); test: Inhibition of recombinant human 15-LOX-1 expressed in Escherichia coli BL21(DE3) assessed as residual activity at 50 uM using linoleic acid as substrate preincubated for 10 mins followed by substrate addition
In short: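 h-15-LOX-1 (1:100 enzyme stock, 1:400 final) preincubated 10 min at room temperature with inhibitor in 25 mM HEPES pH 7.4, then linoleic acid added to 25 µM final (inhibitor 50 µM final). 13(S)-HpODE formation read as A234 over time, rate taken from linear part within first 16 min; no-inhibitor = 100%, no-enzyme = 0%. Triplicate.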

[7] = target: T2, Polyunsaturated fatty acid lipoxygenase ALOX15 (Homo sapiens); test: Inhibition of recombinant human 15-LOX-1 expressed in Escherichia coli BL21(DE3) at 15 uM preincubated in light followed by measuring UV absorbance of 13(S)-HpODE at 234 nm over 16 mins; details: TDE = time-dependent effect
In short: (§1)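 Light-sensitivity test: h-15-LOX-1 preincubated with inhibitor for 2, 5 and 10 min under daylight, 365 nm UV irradiation or darkness, in triplicate. Linoleic acid conversion to 13(S)-HpODE then followed at 234 nm over 16 min, relative to a no-inhibitor positive control. Buffer 25 mM HEPES pH 7.4. Experiments repeated at least twice.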

[8] = target: T2, Polyunsaturated fatty acid lipoxygenase ALOX15 (Homo sapiens); test: Inhibition of recombinant human 15-LOX-1 expressed in Escherichia coli BL21(DE3) at 15 uM preincubated with UV light at 365 nm followed by measuring UV absorbance of 13(S)-HpODE at 234 nm over 16 mins; details: TDE = time-dependent effect; in short: as §1
[9] = target: T2, Polyunsaturated fatty acid lipoxygenase ALOX15 (Homo sapiens); test: Inhibition of recombinant human 15-LOX-1 expressed in Escherichia coli BL21(DE3) at 15 uM preincubated with UV light at 254 nm for 2 to 10 mins followed by measuring UV absorbance of 13(S)-HpODE at 234 nm over 16 mins
In short: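 254 nm UV irradiation used as a control during preincubation of h-15-LOX-1 with inhibitor. Activity was then read as 13(S)-HpODE absorbance at 234 nm over 16 min, against a no-inhibitor control. Assay buffer 25 mM HEPES pH 7.4.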

[10] = target: T2, Polyunsaturated fatty acid lipoxygenase ALOX15 (Homo sapiens); test: Inhibition of recombinant human 15-LOX-1 expressed in Escherichia coli BL21(DE3) assessed as residual activity at 15 uM preincubated in darkness followed by measuring UV absorbance of 13(S)-HpODE at 234 nm over 16 mins; in short: as §1
[11] = target: T2, Polyunsaturated fatty acid lipoxygenase ALOX15 (Homo sapiens); test: Uncompetitive inhibition of recombinant human 15-LOX-1 expressed in Escherichia coli BL21(DE3) assessed as enzyme apparent Vmax at 6 uM using linoleic acid as substrate preincubated for 10 mins followed by substrate addition by Lineweaver-Burk plot analysis (reference value: 106.10 +/- 40.95 abs/hr)
[12] = target: T2, Polyunsaturated fatty acid lipoxygenase ALOX15 (Homo sapiens); test: Uncompetitive inhibition of recombinant human 15-LOX-1 expressed in Escherichia coli BL21(DE3) assessed as enzyme apparent Vmax at 8 uM using linoleic acid as substrate preincubated for 10 mins followed by substrate addition by Lineweaver-Burk plot analysis (reference value: 106.10 +/- 40.95 abs/hr)
[13] = compound: Nc1[nH]c(C(=O)c2ccccc2)c(-c2ccc(Cl)cc2Cl)c1C(=O)c1ccc(Cl)c(Cl)c1; test: Uncompetitive inhibition of recombinant human 15-LOX-1 expressed in Escherichia coli BL21(DE3) assessed as apparent Km for substrate at 6 uM using linoleic acid as substrate preincubated for 10 mins followed by substrate addition by Lineweaver-Burk plot analysis (reference value: 32.67 +/- 12.23 uM)
[14] = compound: Nc1[nH]c(C(=O)c2ccccc2)c(-c2ccc(Cl)cc2Cl)c1C(=O)c1ccc(Cl)c(Cl)c1; test: Uncompetitive inhibition of recombinant human 15-LOX-1 expressed in Escherichia coli BL21(DE3) assessed as apparent Km for substrate at 8 uM using linoleic acid as substrate preincubated for 10 mins followed by substrate addition by Lineweaver-Burk plot analysis (reference value: 32.67 +/- 12.23 uM)

Molecule	IC50 [1]	Activity [6]	further results
CCOC(=O)c1ccc(N)[nH]1	> 100 µM	–	–
Nc1[nH]c(C(=O)c2ccccc2)c(-c2ccc3ccccc3c2)c1C(=O)c1ccc(Cl)c(Cl)c1	–	–	Activity (HCC-1.2 [2]): Dose-dependent effect; CC50 (HCC-1.2 [2]): 2640 nM
Nc1[nH]c(C(=O)c2ccccc2)c(-c2ccncc2)c1C(=O)c1cccc(Cl)c1	> 100 µM	–	–
Cc1cccc(C(=O)c2c(N)[nH]c(C(=O)c3ccccc3)c2-c2ccc(Cl)cc2Cl)c1	> 100 µM	–	Activity (HCC-1.2 [2]): Dose-dependent effect; CC50 (HCC-1.2 [2]): 1040 nM; Activity (HCC-1.2 [3]): Active
Nc1[nH]c(C(=O)c2ccccc2)c(-c2ccc(F)cc2F)c1C(=O)c1cccc(Cl)c1	–	–	Activity (HCC-1.2 [2]): Dose-dependent effect; CC50 (HCC-1.2 [2]): 990 nM; Activity (HCC-1.2 [4]): inactive; Activity (HCC-1.2 [5]): inactive
Nc1[nH]c(C(=O)c2ccccc2)c(-c2cccnc2)c1C(=O)c1cccc(Cl)c1	> 100 µM	–	–
NC(=O)c1c(N)[nH]c(C(=O)c2ccccc2)c1-c1ccc(Cl)cc1Cl	> 100 µM	109%	–
Nc1[nH]c(C(=O)c2ccccc2)c(-c2cccc3ccccc23)c1C(=O)c1ccc(Cl)c(Cl)c1	> 100 µM	–	–
Nc1[nH]c(C(=O)c2ccccc2)c(-c2cccc(Cl)c2)c1C(=O)c1cccc(Cl)c1	> 100 µM	–	–
Nc1[nH]c(C(=O)c2ccccc2)c(-c2ccc(Cl)cc2Cl)c1C(=O)c1cccc(F)c1	> 100 µM	–	–
Nc1[nH]c(C(=O)c2ccccc2)c(-c2c(F)cccc2F)c1C(=O)c1ccc(Cl)c(Cl)c1	> 100 µM	100%	–
Nc1[nH]c(C(=O)c2ccccc2)c(-c2ccc(Cl)cc2Cl)c1C(=O)c1ccc(Cl)c(Cl)c1	12.8 µM	40.8%	Activity (HCC-1.2 [2]): Dose-dependent effect; CC50 (HCC-1.2 [2]): 550 nM; inhibition [7]: Tde; inhibition [8]: Tde; inhibition [9]: inactive; Activity [10]: 80%; Vmax(app) [11]: 68.2 abs/hr; Vmax(app) [12]: 47.2 abs/hr
Nc1[nH]c(C(=O)c2ccccc2)c(-c2ccc(Cl)cc2Cl)c1C(=O)c1cccc(Br)c1	6.3 µM	–	Activity (HCC-1.2 [2]): Dose-dependent effect; CC50 (HCC-1.2 [2]): 1640 nM
Nc1[nH]c(C(=O)c2ccccc2)c(-c2ccc(O)cc2O)c1C(=O)c1cccc(Cl)c1	8.3 µM	–	Activity (HCC-1.2 [2]): Dose-dependent effect; CC50 (HCC-1.2 [2]): 2750 nM
Nc1[nH]c(C(=O)c2ccccc2)c(-c2ccccc2Cl)c1C(=O)c1cccc(Cl)c1	> 100 µM	–	–
Nc1[nH]c(C(=O)c2ccccc2)c(-c2ccc(Cl)cc2Cl)c1C(=O)c1ccc(Cl)cc1	> 100 µM	–	Activity (HCC-1.2 [2]): Dose-dependent effect; CC50 (HCC-1.2 [2]): 1050 nM
Nc1[nH]c(C(=O)c2ccccc2)c(-c2ccc(Cl)cc2Cl)c1C(=O)c1cccs1	> 100 µM	–	–
Nc1[nH]c(C(=O)c2ccccc2)c(-c2ccc(Cl)cc2Cl)c1C(=O)c1ccccc1	> 100 µM	73.1%	–
CCOC(=O)c1ccc[nH]1	> 100 µM	–	–
Nc1[nH]c(C(=O)c2ccccc2)c(-c2ccc(-c3ccccc3)cc2)c1C(=O)c1cccc(Cl)c1	> 100 µM	–	–
Nc1[nH]c(C(=O)c2ccccc2)c(-c2ccc(Cl)cc2)c1C(=O)c1cccc(Cl)c1	> 100 µM	–	–
Nc1[nH]c(C(=O)c2ccccc2)c(-c2ccc3c(c2)OCO3)c1C(=O)c1cccc(Cl)c1	> 100 µM	–	–
Nc1[nH]c(C(=O)c2ccccc2)c(-c2c(F)cccc2Cl)c1C(=O)NCCc1c[nH]c2ccccc12	–	92.7%	–
COc1ccc(CNC(=O)c2c(N)[nH]c(C(=O)c3ccccc3)c2-c2ccc3ccccc3c2)cc1OC	–	120%	–
Nc1[nH]c(C(=O)c2ccc(Br)cc2)c(-c2ccc(Br)cc2)c1C(=O)N1CCCCC1	–	63.3%	–
Nc1[nH]c(C(=O)c2ccccc2)c(-c2ccc(Cl)cc2)c1C(=O)NCCC1=CCCCC1	–	94.9%	–
COc1ccccc1CCNC(=O)c1c(N)[nH]c(C(=O)c2ccccc2)c1-c1ccc(Br)cc1	–	64.5%	–
B1	–	–	Km [13]: 24 µM; Km [14]: 20 µM
